In ChEMBL document CHEMBL5705890, “Antitumor activity of an allosteric inhibitor of centromere-associated protein-E” (Proc Natl Acad Sci U S A, 2010):
pKi: −log10 of the molar value.

Tests used:
[1] = tested on: HOS; experiment: Anticancer activity against human HOS cells assessed as cell doubling measured for 72 hrs by DAPI staining based analysis; type: functional
[2] = Anticancer activity against human NCI-H322T cells assessed as cell growth inhibition measured after 72 hrs by DAPI staining based analysis; type: functional
[3] = biological target: Centromere-associated protein E (Homo sapiens, UniProt Q02224, T183A); experiment: Binding affinity to human CENP-E T183A mutant assessed as inhibition constant
Sequence of Centromere-associated protein E (Homo sapiens, UniProt Q02224, T183A) (Q02224 whole entry T183A): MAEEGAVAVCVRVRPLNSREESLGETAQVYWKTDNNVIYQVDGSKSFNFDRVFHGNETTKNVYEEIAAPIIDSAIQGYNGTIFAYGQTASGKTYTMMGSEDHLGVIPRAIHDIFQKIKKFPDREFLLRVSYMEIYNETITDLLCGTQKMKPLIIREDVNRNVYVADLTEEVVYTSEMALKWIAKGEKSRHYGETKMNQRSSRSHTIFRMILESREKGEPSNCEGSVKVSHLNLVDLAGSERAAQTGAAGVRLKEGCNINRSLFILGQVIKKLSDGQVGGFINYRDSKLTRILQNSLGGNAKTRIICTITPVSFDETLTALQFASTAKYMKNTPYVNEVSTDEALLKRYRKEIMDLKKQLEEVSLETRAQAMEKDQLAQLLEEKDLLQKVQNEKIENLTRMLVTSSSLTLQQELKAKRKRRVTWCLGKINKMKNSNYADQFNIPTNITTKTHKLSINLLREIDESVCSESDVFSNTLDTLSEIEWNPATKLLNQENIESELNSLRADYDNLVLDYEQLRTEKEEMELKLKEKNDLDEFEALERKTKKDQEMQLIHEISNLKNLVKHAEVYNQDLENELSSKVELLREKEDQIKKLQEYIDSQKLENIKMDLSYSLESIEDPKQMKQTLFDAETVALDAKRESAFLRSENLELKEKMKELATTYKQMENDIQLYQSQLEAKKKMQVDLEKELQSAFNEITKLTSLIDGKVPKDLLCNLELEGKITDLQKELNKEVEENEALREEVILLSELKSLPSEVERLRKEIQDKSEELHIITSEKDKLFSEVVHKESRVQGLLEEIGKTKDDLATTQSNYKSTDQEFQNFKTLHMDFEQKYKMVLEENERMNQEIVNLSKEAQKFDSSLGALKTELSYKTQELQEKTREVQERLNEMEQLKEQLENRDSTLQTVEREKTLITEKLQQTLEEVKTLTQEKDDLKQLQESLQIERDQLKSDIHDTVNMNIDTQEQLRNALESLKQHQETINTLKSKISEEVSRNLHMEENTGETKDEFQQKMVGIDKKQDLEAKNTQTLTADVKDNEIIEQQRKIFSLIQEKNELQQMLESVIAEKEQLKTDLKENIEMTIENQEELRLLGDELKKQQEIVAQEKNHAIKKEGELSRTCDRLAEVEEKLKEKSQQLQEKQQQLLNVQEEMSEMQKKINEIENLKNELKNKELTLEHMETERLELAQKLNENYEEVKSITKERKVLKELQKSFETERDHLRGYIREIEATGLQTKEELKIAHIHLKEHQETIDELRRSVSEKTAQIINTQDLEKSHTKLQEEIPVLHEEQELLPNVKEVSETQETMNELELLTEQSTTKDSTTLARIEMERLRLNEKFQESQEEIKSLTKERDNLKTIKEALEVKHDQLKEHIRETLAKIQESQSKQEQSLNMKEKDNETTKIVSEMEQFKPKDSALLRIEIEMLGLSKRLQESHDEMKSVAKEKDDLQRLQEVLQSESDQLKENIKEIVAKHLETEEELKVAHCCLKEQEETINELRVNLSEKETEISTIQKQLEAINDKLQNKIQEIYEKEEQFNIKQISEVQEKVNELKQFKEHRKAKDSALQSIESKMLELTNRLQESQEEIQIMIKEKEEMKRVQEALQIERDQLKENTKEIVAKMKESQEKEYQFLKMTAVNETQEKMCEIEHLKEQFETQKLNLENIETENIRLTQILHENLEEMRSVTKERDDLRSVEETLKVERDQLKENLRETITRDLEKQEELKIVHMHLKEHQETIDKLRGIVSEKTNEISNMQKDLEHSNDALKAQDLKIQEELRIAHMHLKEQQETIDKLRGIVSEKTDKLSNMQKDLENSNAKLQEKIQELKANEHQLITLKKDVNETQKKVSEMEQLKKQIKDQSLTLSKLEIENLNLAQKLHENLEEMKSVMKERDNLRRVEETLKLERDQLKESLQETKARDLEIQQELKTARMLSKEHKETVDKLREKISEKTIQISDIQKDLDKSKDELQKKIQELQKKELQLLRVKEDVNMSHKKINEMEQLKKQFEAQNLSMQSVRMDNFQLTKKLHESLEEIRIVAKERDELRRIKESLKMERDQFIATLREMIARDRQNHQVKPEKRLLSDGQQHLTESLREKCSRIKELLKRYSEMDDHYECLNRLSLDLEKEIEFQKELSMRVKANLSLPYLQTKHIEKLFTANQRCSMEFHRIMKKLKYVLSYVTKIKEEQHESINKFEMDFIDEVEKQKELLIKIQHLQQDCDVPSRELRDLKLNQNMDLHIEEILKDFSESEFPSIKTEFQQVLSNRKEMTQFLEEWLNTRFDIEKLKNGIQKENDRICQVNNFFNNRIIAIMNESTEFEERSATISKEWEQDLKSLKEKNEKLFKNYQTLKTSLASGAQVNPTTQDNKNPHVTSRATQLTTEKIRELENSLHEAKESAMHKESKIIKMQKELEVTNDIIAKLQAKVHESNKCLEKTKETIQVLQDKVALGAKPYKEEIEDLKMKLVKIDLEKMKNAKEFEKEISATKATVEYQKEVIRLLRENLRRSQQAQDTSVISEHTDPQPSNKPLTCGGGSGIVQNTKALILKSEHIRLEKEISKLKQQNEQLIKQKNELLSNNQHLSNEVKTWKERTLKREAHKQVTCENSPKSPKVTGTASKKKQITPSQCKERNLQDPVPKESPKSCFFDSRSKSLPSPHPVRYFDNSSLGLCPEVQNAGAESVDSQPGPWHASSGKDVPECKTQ

[4] = tested on: MOLT-16; experiment: Anticancer activity against human MOLT-16 cells assessed as cell doubling measured for 72 hrs by DAPI staining based analysis; type: functional
[5] = tested on: SW48; experiment: Anticancer activity against human SW48 cells assessed as cell growth inhibition measured after 72 hrs by DAPI staining based analysis; type: functional
[6] = tested on: C-4-II; experiment: Anticancer activity against human C-4-II cells assessed as cell growth inhibition measured after 72 hrs by DAPI staining based analysis; type: functional
In short: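 Cells were seeded, and DNA content at 24 h after seeding (T0) was read by imaging of fixed, DAPI-stained cells. Cells were then exposed to a range of drug concentrations for a further 72 h (T72) and DNA content was read again. T72 values were normalized to T0, and GI50 was taken from curve fits as the concentration giving 50% growth inhibition relative to T0 and Ymax.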

[7] = tested on: SK-OV-3; experiment: Anticancer activity against human SK-OV-3 cells assessed as cell growth inhibition measured after 72 hrs by DAPI staining based analysis; type: functional
[8] = Anticancer activity against human SW579 cells assessed as cell growth inhibition measured after 72 hrs by DAPI staining based analysis; type: functional
[9] = tested on: SHP77; experiment: Anticancer activity against human SHP77 cells assessed as cell doubling measured for 72 hrs by DAPI staining based analysis; type: functional
[10] = tested on: DU-4475; experiment: Anticancer activity against human DU-4475 cells assessed as cell growth inhibition measured after 72 hrs by DAPI staining based analysis; type: functional
In short: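 Cells seeded, DAPI-stained DNA content of fixed cells read by imaging 24 h after seeding (T0), and again after a further 72 h exposure to a range of drug concentrations (T72). T72 values were normalized to T0. Curve fits gave the concentration producing 50% growth inhibition relative to T0 and Ymax (GI50).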

[11] = tested on: A549; experiment: Antitumor activity against human A549 cells in xenograft model assessed as difference between median time to endpoint time of treated versus control group at 125 mg/kg; type: functional
[12] = tested on: HT-1376; experiment: Anticancer activity against human HT-1376 cells assessed as cell growth inhibition measured after 72 hrs by DAPI staining based analysis; type: functional
[13] = tested on: SR; experiment: Anticancer activity against human SR cells assessed as cell growth inhibition measured after 72 hrs by DAPI staining based analysis; type: functional
[14] = biological target: Centromere-associated protein E (Homo sapiens, UniProt Q02224); experiment: Binding affinity to wild-type human CENP-E assessed as inhibition constant
Sequence of Centromere-associated protein E (Homo sapiens, UniProt Q02224) (Q02224 whole entry, the tested form may be a part): as the sequence (Q02224 whole entry T183A) above, with A183T counted along it
In short: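 CENP-E motor domain (residues 2–340, C-terminal 6-his, from E. coli BL21(DE3)) run in MT-stimulated ATPase with 500 μM ATP, 5 μM paclitaxel-stabilized MT, 1 nM enzyme in PEM25 buffer, pH 6.8. Apparent Ki taken from the concentration-response curves with explicit correction for enzyme concentration.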

[15] = Anticancer activity against human KPL-1 cells assessed as cell doubling measured for 72 hrs by DAPI staining based analysis; type: functional
[16] = tested on: RPMI-6666; experiment: Anticancer activity against human RPMI-6666 cells assessed as cell growth inhibition measured after 72 hrs by DAPI staining based analysis; type: functional
[17] = tested on: A101D; experiment: Anticancer activity against human A101D cells assessed as cell growth inhibition measured after 72 hrs by DAPI staining based analysis; type: functional
In short: (§1)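 Cells were seeded and, after 24 h, DNA content was read as T0. Cells were then exposed to varying drug concentrations for a further 72 h (T72). Fixed cells were DAPI-stained and DNA content measured by automated imaging. T72 values were normalized to T0. GI50 is the concentration giving 50% growth inhibition between T0 and Ymax, obtained by curve fitting.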

[18] = tested on: DB; experiment: Anticancer activity against human DB cells assessed as cell doubling measured for 72 hrs by DAPI staining based analysis; type: functional
[19] = tested on: HCT-15; experiment: Anticancer activity against human HCT-15 cells assessed as cell growth inhibition measured after 72 hrs by DAPI staining based analysis; type: functional
[20] = Anticancer activity against human CML-T1 cells assessed as cell doubling measured for 72 hrs by DAPI staining based analysis; type: functional
[21] = tested on: Malme-3M; experiment: Anticancer activity against human Malme-3M cells assessed as cell growth inhibition measured after 72 hrs by DAPI staining based analysis; type: functional
[22] = tested on: LS-1034; experiment: Anticancer activity against human LS1034 cells assessed as cell growth inhibition measured after 72 hrs by DAPI staining based analysis; type: functional
[23] = tested on: A498; experiment: Anticancer activity against human A498 cells assessed as cell growth inhibition measured after 72 hrs by DAPI staining based analysis; type: functional; in short: as §1
[24] = tested on: KM12; experiment: Anticancer activity against human KM12 cells assessed as cell growth inhibition measured after 72 hrs by DAPI staining based analysis; type: functional
[25] = tested on: DLD-1; experiment: Anticancer activity against human DLD-1 cells assessed as cell doubling measured for 72 hrs by DAPI staining based analysis; type: functional
[26] = tested on: SW1463; experiment: Anticancer activity against human SW1463 cells assessed as cell doubling measured for 72 hrs by DAPI staining based analysis; type: functional
[27] = tested on: THP-1; experiment: Anticancer activity against human THP-1 cells assessed as cell growth inhibition measured after 72 hrs by DAPI staining based analysis; type: functional
[28] = Antitumor activity against human MV-522 cells in xenograft model assessed as difference between median time to endpoint time of treated versus control group at 62.5 mg/kg; type: functional
[29] = Anticancer activity against human MT-3 cells assessed as cell doubling measured for 72 hrs by DAPI staining based analysis; type: functional
[30] = tested on: HepG2; experiment: Anticancer activity against human HepG2 cells assessed as cell doubling measured for 72 hrs by DAPI staining based analysis; type: functional
[31] = tested on: WiDr; experiment: Anticancer activity against human WiDr cells assessed as cell doubling measured for 72 hrs by DAPI staining based analysis; type: functional
[32] = tested on: NCI-H2122; experiment: Anticancer activity against human NCI-H2122 cells assessed as cell doubling measured for 72 hrs by DAPI staining based analysis; type: functional
[33] = tested on: HEC-1B cell line; experiment: Anticancer activity against human HEC-1B cells assessed as cell doubling measured for 72 hrs by DAPI staining based analysis; type: functional
[34] = tested on: NCI-H460; experiment: Antitumor activity against human NCI-H460 cells in xenograft model assessed as tumor growth delay at 125 mg/kg relative to control; type: functional
[35] = tested on: NCI-H1299; experiment: Antitumor activity against human NCI-H1299 cells in xenograft model assessed as difference between median time to endpoint time of treated versus control group at 125 mg/kg; type: functional
[36] = tested on: NCI-N87; experiment: Anticancer activity against human NCI-N87 cells assessed as cell growth inhibition measured after 72 hrs by DAPI staining based analysis; type: functional
[37] = tested on: MDA-MB-231; experiment: Antitumor activity against human MDA-MB-231 cells in xenograft model assessed as tumor growth delay at 125 mg/kg relative to control; type: functional
[38] = tested on: NCI-H661; experiment: Anticancer activity against human NCI-H661 cells assessed as cell doubling measured for 72 hrs by DAPI staining based analysis; type: functional

CC(C)Oc1ccc(C(=O)N[C@H](CNC(=O)CN(C)C)Cc2ccc(-c3cn4cccc([C@H](C)O)c4n3)cc2)cc1Cl [GSK-923295A]
Activity [1]: 3.65 | GI50 [2]: 25 nM | pKi [3]: 7.89 | Activity [4]: 4.23 | GI50 [5]: 25 nM | GI50 [6]: 46 nM | GI50 [7]: 26 nM | GI50 [8]: 26 nM | Activity [9]: 2.04 | GI50 [10]: 147 nM | Time [11]: 25.3 days | GI50 [12]: 33 nM | GI50 [13]: 29 nM | pKi [14]: 8.49 | Activity [15]: 2.47 | GI50 [16]: 88 nM | GI50 [17]: 17 nM | Activity [18]: 2.76 | GI50 [19]: 151 nM | Activity [20]: 2.88 | GI50 [21]: 51 nM | GI50 [22]: 97 nM | GI50 [23]: 81 nM | GI50 [24]: 56 nM | Activity [25]: 4.11 | Activity [26]: 1.22 | GI50 [27]: 12 nM | Time [28]: 12.5 days | Activity [29]: 2.93 | Activity [30]: 2.45 | Activity [31]: 3.05 | Activity [32]: 2.82 | Activity [33]: 2.04 | Activity [34]: 210% | Time [35]: 16.8 days | GI50 [36]: 29 nM | Activity [37]: 99% | Activity [38]: 1.56
